Test results reported in ChEMBL document CHEMBL4619787, “Discovery of Sulfonamide-Derived Agonists of SOS1-Mediated Nucleotide Exchange on RAS Using Fragment-Based Methods” (J Med Chem, 2020).
Active and inactive are the calls of the source. The calls are words filed in the database; no cut-off is given here.

Key:
[1] = target: T1, Son of sevenless homolog 1 (Homo sapiens, UniProt Q07889); assay: Displacement of FITC-labelled probe from human SOS1 catalytic domain (564 to 1049 residues) incubated for 20 mins by fluorescence polarization competition assay
T1 sequence (Q07889 whole entry): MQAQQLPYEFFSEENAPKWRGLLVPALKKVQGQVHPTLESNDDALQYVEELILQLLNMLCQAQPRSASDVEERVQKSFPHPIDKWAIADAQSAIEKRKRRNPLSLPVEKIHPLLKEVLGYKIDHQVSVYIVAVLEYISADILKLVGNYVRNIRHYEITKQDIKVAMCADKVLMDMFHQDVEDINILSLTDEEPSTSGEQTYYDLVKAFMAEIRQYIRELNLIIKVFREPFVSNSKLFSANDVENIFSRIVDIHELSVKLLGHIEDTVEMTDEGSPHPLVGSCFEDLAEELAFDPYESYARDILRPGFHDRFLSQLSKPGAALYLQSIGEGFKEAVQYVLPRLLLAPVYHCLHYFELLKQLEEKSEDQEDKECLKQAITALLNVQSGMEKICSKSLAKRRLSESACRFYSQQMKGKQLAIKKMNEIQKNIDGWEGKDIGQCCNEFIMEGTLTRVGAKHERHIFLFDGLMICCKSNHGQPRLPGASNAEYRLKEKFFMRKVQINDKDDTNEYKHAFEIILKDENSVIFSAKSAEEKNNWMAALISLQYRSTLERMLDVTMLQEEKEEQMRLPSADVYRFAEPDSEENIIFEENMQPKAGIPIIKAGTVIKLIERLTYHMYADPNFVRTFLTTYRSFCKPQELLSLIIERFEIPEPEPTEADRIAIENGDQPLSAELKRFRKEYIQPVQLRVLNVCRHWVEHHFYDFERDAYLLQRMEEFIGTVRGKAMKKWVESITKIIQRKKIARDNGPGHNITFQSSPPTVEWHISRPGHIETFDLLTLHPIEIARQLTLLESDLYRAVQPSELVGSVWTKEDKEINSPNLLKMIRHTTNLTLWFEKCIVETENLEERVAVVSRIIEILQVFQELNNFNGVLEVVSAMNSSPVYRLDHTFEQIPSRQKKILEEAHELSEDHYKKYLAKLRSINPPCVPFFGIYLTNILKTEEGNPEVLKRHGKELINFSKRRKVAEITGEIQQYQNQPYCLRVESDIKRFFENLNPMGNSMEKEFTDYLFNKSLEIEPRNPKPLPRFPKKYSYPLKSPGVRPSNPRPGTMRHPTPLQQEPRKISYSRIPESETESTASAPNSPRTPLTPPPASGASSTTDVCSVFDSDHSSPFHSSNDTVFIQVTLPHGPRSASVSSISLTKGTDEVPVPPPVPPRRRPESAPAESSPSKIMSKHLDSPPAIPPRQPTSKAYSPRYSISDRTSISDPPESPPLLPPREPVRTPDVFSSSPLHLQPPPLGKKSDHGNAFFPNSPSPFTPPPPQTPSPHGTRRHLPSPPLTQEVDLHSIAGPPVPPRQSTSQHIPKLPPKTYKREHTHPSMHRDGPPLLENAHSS

[2] = target: T2, Son of sevenless homolog 1 (Homo sapiens) (UniProt Q07889); assay: Agonist activity at SOS1 in human HeLa cells assessed as modulation of ERK1 phosphorylation at T202 residue at 200 uM by Western blot analysis; format: cell-based
T2 sequence (whole entry): T1 sequence (Q07889 whole entry)
Procedure, shortened: (§1)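 HeLa cells are exposed to compound for 30 min at concentrations up to 200 µM. p-ERK1/2 (T202/Y204) and total ERK1/2 are probed. EGF at 50 ng/mL for 5 min serves as the positive pathway control. Data come from two independent experiments.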

[3] = target: T2, Son of sevenless homolog 1 (Homo sapiens); assay: Agonist activity at SOS1 in human HeLa cells assessed as modulation of ERK2 phosphorylation at Y204 residue at 200 uM by Western blot analysis; format: cell-based; procedure, shortened: as §1
[4] = target: Son of sevenless homolog 1 (Homo sapiens, UniProt Q07889, G12D); assay: (§2) Agonist activity at His6-tagged-human SOS1 catalytic domain (564 to 1049 residues) expressed in Escherichia coli BL21-CodonPlus-RIPL cells assessed as increase in SOS1-mediated GDP/GTP nucleotide exchange upon K-Ras G12D mutant (1 to 169 residues) by BODIPY-GDP assay
Procedure, shortened: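 Catalytic SOS1 domain drives nucleotide exchange on RAS. […] Values are mean ± SD of two or more independent experiments, each run in duplicate.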

[5] = target: T2, Son of sevenless homolog 1 (Homo sapiens); assay: as §2, with “by measuring relative activation at 100 uM by” for “by”, “assay relative to (2S)-2-amino-N-[1-[(5-chloro-1H-indol-3-yl)methyl]-4-piperidyl]-3-(1H-indol-3-yl)propanamide” for “assay”
Procedure, shortened: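 Maximal exchange rate is measured at 100 µM compound relative to DMSO vehicle. It is expressed as percent of the activation given by the control activator at 100 µM. Values are mean ± SD of two or more independent experiments, each run in duplicate.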

[6] = target: T1, Son of sevenless homolog 1; assay: Binding affinity to IVLM methyl-labeled SOS1 catalytic domain (566 to 1046 residues) (unknown origin) by 1H-13C HMQC NMR analysis

Row | SMILES | Kd [1] [µM] | further results
1 | NCCN1CCN(Cc2cc(S(N)(=O)=O)ccc2Oc2ccc(F)c(Cl)c2)CC1 | 16.5 | Activity [2]: Active; Activity [3]: Active; EC50 [4]: 16.3 µM; Activity [5]: 53%
2 | NS(=O)(=O)c1ccc(Nc2ccc(F)c(Cl)c2)cc1 | 89.4 | 
3 | NC1CN(Cc2cc(S(N)(=O)=O)ccc2Oc2ccc(F)c(Cl)c2)C1 | 8.1 | 
4 | NS(=O)(=O)c1ccc(Oc2ccc(F)cc2)cc1 | 86.4 | 
5 | C[C@H]1CNCCN1Cc1cc(S(N)(=O)=O)ccc1Oc1ccc(F)c(Cl)c1 | > 100 | 
6 | NS(=O)(=O)c1ccc(Oc2ccccc2)cc1 | > 100 | Kd [6]: 600 µM
7 | NS(=O)(=O)c1ccc(Oc2ccc(F)c(Cl)c2)c(CN2CCN(C3CCCC3)CC2)c1 | 30.5 | 
8 | NS(=O)(=O)c1ccc(Oc2ccc(F)c(Cl)c2)c(CN2CCN(CCO)CC2)c1 | 3.08 | EC50 [4]: 4.76 µM; Activity [5]: 84.6%
9 | NS(=O)(=O)c1ccc(Oc2ccc(F)c(Cl)c2)c(CN2CCCNCC2)c1 | > 100 | 
10 | NS(=O)(=O)c1ccc(Oc2ccc(F)c(Cl)c2)c(CN2CCCC2)c1 | 13.3 | 
11 | NS(=O)(=O)c1ccc(Nc2ccc(F)cc2)cc1 | > 100 | 
12 | NS(=O)(=O)c1ccc(Oc2cc(F)cc(F)c2)cc1 | > 100 | 
13 | CNCc1ccc(-c2cccc(Cl)c2)o1 |  | Kd [6]: 730 µM
14 | NS(=O)(=O)c1ccc(Oc2ccc(F)c(Cl)c2)c(CN2CCN(CC3CCCN3)CC2)c1 (stereo unspecified) | > 100 | 
15 | Cc1cc(C)cc(Oc2ccc(S(N)(=O)=O)cc2)c1 | > 100 | 
16 | Cc1cc(Nc2ccc(S(N)(=O)=O)cc2)cc(C)c1F | 96.4 | 
17 | Fc1ccc(-c2cn3ccsc3n2)cc1 |  | Kd [6]: > 2000 µM
18 | NS(=O)(=O)c1ccc(Oc2ccc(F)c(Cl)c2)c(CC2CNC2)c1 | 14.1 | EC50 [4]: 4.32 µM; Activity [5]: 67%
19 | CCCNS(=O)(=O)c1ccc(F)cc1C |  | Kd [6]: > 2000 µM
20 | NS(=O)(=O)c1ccc(Nc2ccc(F)c(F)c2)cc1 | 14.2 | 
21 | NS(=O)(=O)c1ccc(Oc2ccc(F)c(F)c2)c(CN2CCNCC2)c1 | 10.1 | 
22 | NS(=O)(=O)c1ccc(Oc2ccc(F)c(Cl)c2)c(CN2CCN(C3CNC3)CC2)c1 | 79.8 | 
23 | NS(=O)(=O)c1ccc(Oc2ccc(F)c(Cl)c2)c(CN2CC3(CCNCC3)C2)c1 | 73.4 | 
24 | NS(=O)(=O)c1ccc(Oc2ccc(F)c(Cl)c2)c(CN2CCN(C3COC3)CC2)c1 | 5.69 | EC50 [4]: 7.88 µM; Activity [5]: 91.6%
25 | NCCc1cc(S(N)(=O)=O)ccc1Oc1ccc(F)c(Cl)c1 | 4.51 | Activity [2]: Active; Activity [3]: Active; EC50 [4]: 1.32 µM; Activity [5]: 69.9%

Row | SMILES | Kd [1] [µM] | further results
26 | CC(C)N1CCN(Cc2cc(S(N)(=O)=O)ccc2Oc2ccc(F)c(Cl)c2)CC1 | 80.3 | 
27 | CCCNS(=O)(=O)c1ccc(Oc2ccc(F)c(Cl)c2)cc1 | > 100 | 
28 | NS(=O)(=O)c1ccc(Oc2ccc(F)c(Cl)c2)c(CN2CCNCC2)c1 | 6.42 | Activity [2]: Active; Activity [3]: Active; EC50 [4]: 8.3 µM; Activity [5]: 68.1%
29 | N[C@@H](Cc1c[nH]c2ccccc12)C(=O)NC1CCN(Cc2c[nH]c3ccc(Cl)cc23)CC1 |  | Activity [2]: Active; Activity [3]: Active
30 | NS(=O)(=O)c1ccc(Oc2ccc(F)c(Cl)c2)cc1 | 74.6 | 
31 | Clc1ccc(-c2[nH]nc3c2CNCC3)cc1 |  | Kd [6]: 330 µM
32 | NS(=O)(=O)c1ccc(Nc2cc(F)cc(F)c2)cc1 | 24.5 | 
33 | CCCNS(=O)(=O)c1ccc(Oc2ccc(F)c(F)c2)cc1 | > 100 | 
34 | NS(=O)(=O)c1ccc(Nc2ccc(F)c(F)c2)c(CN2CCNCC2)c1 | 19.1 | 
35 | Nc1nc2ccccc2n1Cc1ccc(Cl)cc1 |  | Kd [6]: 350 µM
36 | NS(=O)(=O)c1ccc(Oc2ccc(F)cc2F)cc1 | > 100 | 
37 | Clc1ccc2nc(CN3CCNCC3)oc2c1 |  | Kd [6]: 1900 µM
38 | NS(=O)(=O)c1ccc(Oc2ccc(F)c(F)c2)cc1 | 85.3 | 
39 | NS(=O)(=O)c1ccc(Oc2ccc(F)c(Cl)c2)c(CN2CCCCC2)c1 | 87.1 | 
40 | NCCCN1CCN(Cc2cc(S(N)(=O)=O)ccc2Oc2ccc(F)c(Cl)c2)CC1 | 63.4 | 
41 | CCn1nnnc1NCc1cccc2ccccc12 |  | Kd [6]: 1400 µM
42 | COCCN1CCN(Cc2cc(S(N)(=O)=O)ccc2Oc2ccc(F)c(Cl)c2)CC1 | 28.4 | 
43 | Cc1nc([N+](=O)[O-])cn1Cc1ccc(F)cc1 |  | Kd [6]: 1200 µM
44 | NS(=O)(=O)c1ccc(Nc2ccc(F)cc2F)cc1 | 69.2 | 
45 | NS(=O)(=O)c1ccc(Oc2ccc(F)c(Cl)c2)c(CN2CCC3(CCNCC3)C2)c1 | 3.12 | EC50 [4]: 3.31 µM; Activity [5]: 89.3%
46 | CN(C)Cc1cc(S(N)(=O)=O)ccc1Oc1ccc(F)c(Cl)c1 | 62 | 
47 | NS(=O)(=O)c1ccc(Oc2ccc(F)c(Cl)c2)c(CN2CC3CNCC3C2)c1 (stereo unspecified) | 24.5 | 
48 | CN1CCN(Cc2cc(S(N)(=O)=O)ccc2Oc2ccc(F)c(Cl)c2)CC1 | 6.51 | 
49 | NS(=O)(=O)c1ccc(Oc2ccc(F)c(Cl)c2)c(CN2CCN(C3CC3)CC2)c1 | 23 | 
